Assay results as given in ChEMBL document CHEMBL1124186, “Synthesis and evaluation of tylosin-related macrolides modified at the aldehyde function: a new series of orally effective antibiotics” (1988).
≈ marks a conversion by molar mass, not a printed value.

Key:
Rattus norvegicus [1] = test: Peripheral plasma levels in rats after oral administration of 100 mg/kg dose for 2 hr; assay type: functional, organism-based; set-up: dose 100 mg/kg
How it was run: (§1)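 Rats received 100 mg/kg orally and were sampled for peripheral plasma. Concentrations were measured by Micrococcus luteus agar-diffusion microbiological assay in Antibiotic Medium 1, with zone sizes converted using the standard curve for the appropriate compound. Each value is the average of three rats per time point.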

Rattus norvegicus [2] = test: Peripheral plasma levels in rats after oral administration of 100 mg/kg dose for 0.5 hr; assay type: functional, organism-based; set-up: dose 100 mg/kg; how it was run: as §1
Enterococcus faecium = test: In vitro antimicrobial activity against Streptococcus faecium X66; assay type: functional, streptococcus fae-cium
[3] = system: Staphylococcus epidermidis; test: In vitro antimicrobial activity against Staphylococcus epidermidis EPI1; assay type: functional
Mus musculus [4] = test: Peripheral plasma levels in mice after oral administration of 100 mg/kg dose for 2 hr; assay type: functional, organism-based; set-up: dose 100 mg/kg
How it was run: (§2)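 Mice were given the compound orally and sampled for peripheral plasma at each time point. Plasma was assayed microbiologically against Micrococcus luteus seeded in Antibiotic Medium 1. Inhibition zone sizes were read, and concentrations were calculated from each compound's own standard curve. Each value is the mean of five mice per time point.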

Streptococcus pneumoniae [5] = test: In vivo effective dose against experimental infections in mice Strep. pneumoniae park when administered sc; assay type: functional
Streptococcus pneumoniae [6] = test: In vivo effective dose against experimental infections in mice Strep. pneumoniae park when administered orally; assay type: functional; conditions: po
Rattus norvegicus [7] = test: Peripheral plasma levels in rats after oral administration of 100 mg/kg dose for 4 hr; assay type: functional, organism-based; set-up: dose 100 mg/kg; how it was run: as §1
Mus musculus [8] = test: Peripheral plasma levels in mice after oral administration of 100 mg/kg dose for 0.5 hr; assay type: functional, organism-based; set-up: dose 100 mg/kg; how it was run: as §2
Rattus norvegicus [9] = test: Peripheral plasma levels in rats after oral administration of 100 mg/kg dose for 1 hr; assay type: functional, organism-based; set-up: dose 100 mg/kg; how it was run: as §1
Rattus norvegicus [10] = test: Peripheral plasma levels in rats after oral administration of 100 mg/kg dose for 0.25 hr; assay type: functional, organism-based; set-up: dose 100 mg/kg; how it was run: as §1
Staphylococcus aureus [11] = test: In vivo effective dose against experimental infections in mice Staphylococcus aureus X1 when administered sc; assay type: functional
Mus musculus [12] = test: Peripheral plasma levels in mice after oral administration of 100 mg/kg dose for 1 hr; assay type: functional, organism-based; set-up: dose 100 mg/kg; how it was run: as §2
Staphylococcus aureus [13] = test: In vitro antimicrobial activity against Staphylococcus aureus X1; assay type: functional
Streptococcus pneumoniae [14] = test: In vitro antimicrobial activity against Streptococcus pneumoniae; assay type: functional
Streptococcus pyogenes [15] = test: In vivo effective dose against experimental infections in rodent caused by Streptococcus pyogenes C203 when administered sc; assay type: functional
Staphylococcus aureus [16] = test: In vivo effective dose against experimental infections in mice Staphylococcus aureus X1 when administered orally; assay type: functional; conditions: po
Streptococcus pyogenes [17] = test: In vivo effective dose against experimental infections in rodent caused by Streptococcus pyogenes C203 when administered orally; assay type: functional; conditions: po
Haemophilus influenzae = test: In vitro antimicrobial activity against Haemophilus influenzae.; assay type: functional
Streptococcus pyogenes [18] = test: In vitro antimicrobial activity against Streptococcus pyogenes C203; assay type: functional

MIC (Enterococcus faecium): 4 µg/mL (≈ 4.6 µM)
MIC [3]: 0.5 µg/mL (≈ 0.575 µM)
MIC (Staphylococcus aureus [13]): 0.5 µg/mL (≈ 0.575 µM)
MIC (Streptococcus pneumoniae [14]): 0.25 µg/mL (≈ 0.288 µM)
MIC (Haemophilus influenzae): 8 µg/mL (≈ 9.2 µM)
MIC (Streptococcus pyogenes [18]): 0.25 µg/mL (≈ 0.288 µM)
Compound: CC[C@H]1OC(=O)C[C@@H](O)[C@H](C)[C@@H](O[C@@H]2O[C@H](C)[C@@H](O)[C@H](N(C)C)[C@H]2O)[C@@H](CCN2CCCCCCC2)C[C@@H](C)C(=O)/C=C/C(C)=C/[C@@H]1CO[C@@H]1O[C@H](C)[C@@H](O)[C@@H](OC)[C@H]1OC
Concentration (Rattus norvegicus [1]): 1.1 µg/mL
Concentration (Rattus norvegicus [2]): 0.4 µg/mL
Concentration (Mus musculus [4]): 0.1 µg/mL
ED50 (Streptococcus pneumoniae [5]): > 20 mg/kg
ED50 (Streptococcus pneumoniae [6]): > 50 mg/kg
Concentration (Rattus norvegicus [7]): 0.2 µg/mL
Concentration (Mus musculus [8]): 0.1 µg/mL
Concentration (Rattus norvegicus [9]): 0.2 µg/mL
Concentration (Rattus norvegicus [10]): 0.3 µg/mL
ED50 (Staphylococcus aureus [11]): 2 mg/kg
Concentration (Mus musculus [12]): 0.1 µg/mL
ED50 (Streptococcus pyogenes [15]): 0.9 mg/kg
ED50 (Staphylococcus aureus [16]): 25 mg/kg
ED50 (Streptococcus pyogenes [17]): 20 mg/kg
